Most compounds without a hit are left out; they make up all but 2.9% or so of the library.
M1 PAM parental – M1 PAM counterscreen hit in parental CHO-K1 cells; activation, % at 3 µM; actives 0.02% (n = 360,000); AID 602247; ATP EC20, Fluo-8 calcium fluorescence; 0% at ATP EC20, 100% at ATP max;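 active = activation above the run cutoff, the mean activation of all test compounds plus 3 SD, cut at about 40% in these data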;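 also: peak over basal fluorescence ratio in a 140 s read after ATP addition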
CHO parental Ca – counter-screen: ATP calcium response change in parental CHO cells. parental CHO-K1, ATP-induced calcium, Fluo-8 fluorescence. inhibition, % at 5.6 µM. actives 0.63% (n = 330,000);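 active = inhibition above that plate's mean sample inhibition plus 3 SD, cut at about 26% in these data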
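Measured by: calcium-sensitive Fluo-8 fluorescence / Test system: CHO parental line / Controls: ATP-challenged DMSO wells low, unchallenged DMSO wells high / Measure: % inhibition / Compound: single nominal dose of 5.6 µM per compound / Replicates: single well per compound, no replicates / Reagent: ATP as calcium-mobilizing challenge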
CHO-K1 Ca antag – counter-screen for M1 antagonists: effect in parental CHO-K1 cells; ATP-induced calcium, Fluo-8 fluorescence; inhibition, % at 3 µM; AID 602250; actives 0.6% (n = 360,000);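 active = inhibition above a per-plate cutoff, the plate's mean sample inhibition plus 3 SD, cut at about 24% in these data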
OX1R antag-1 – antagonists of human orexin 1 receptor; O43613; CHO/OX1R cells, Fluo-8 calcium fluorescence, orexin A; inhibition, % at 5 µM; actives 0.43% (n = 330,000);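 active = inhibition above its plate's threshold, mean inhibition of all tested compounds on the plate plus 3 SD, cut at about 37% in these data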
Target sequence (O43613 whole entry, looked up): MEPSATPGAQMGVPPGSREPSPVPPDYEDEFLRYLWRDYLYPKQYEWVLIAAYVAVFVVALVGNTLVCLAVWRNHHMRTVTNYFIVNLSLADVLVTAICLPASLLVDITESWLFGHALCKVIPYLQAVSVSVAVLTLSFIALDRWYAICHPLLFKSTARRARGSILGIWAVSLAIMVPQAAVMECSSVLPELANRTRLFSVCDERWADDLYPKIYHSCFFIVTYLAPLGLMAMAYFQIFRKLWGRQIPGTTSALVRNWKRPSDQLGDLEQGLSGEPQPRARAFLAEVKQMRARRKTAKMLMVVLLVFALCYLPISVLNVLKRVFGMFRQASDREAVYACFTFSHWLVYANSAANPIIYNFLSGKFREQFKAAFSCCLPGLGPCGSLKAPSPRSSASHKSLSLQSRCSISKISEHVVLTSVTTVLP
OX1R antag-2 – blocks the human orexin 1 receptor | O43613 | OX1R-expressing cells, FRET antagonist read-out | inhibition, % at 6.6 µM | actives 1.8% (n = 330,000) | AID 485270; in the data active = inhibition mostly above about 38%, no sharp cut-off; inactive = mostly below about 40%
M1 ag parental – M1 agonist counterscreen hit in parental CHO-K1 cells | Fluo-8 calcium fluorescence; scaled to maximal ATP response, vehicle zero | activation, % at 3 µM | actives 0.48% (n = 360,000) | AID 602248; in the data active = activation above about 15%;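 also: untransfected CHO-K1 host cells lacking M1 receptor as counterscreen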
A number is an active result; i = inactive; nt = no result given.

SMILES	M1 PAM parental	CHO parental Ca	CHO-K1 Ca antag	OX1R antag-1	OX1R antag-2	M1 ag parental
Cc1ccc(-c2c(C(=O)N/N=C/c3ccco3)nnn2-c2nonc2N)cc1	i	i	i	i	i	16
CCc1ccc(-c2cnc3nc[nH]c(=O)c3n2)cc1	i	i	i	i	43.5	i
O=C(C1CCCN(S(=O)(=O)c2cccc3nsnc23)C1)N1CCCCCC1 (stereo not drawn)	i	i	i	i	i	i
CCCNC(=O)C1(C)CCN1C(=O)C/C=C/c1ccccc1 (stereo not drawn)	i	nt	i	nt	nt	i
C/C(=N\OCC(=O)NC(C)C)c1cccs1	i	i	i	i	i	i
O=C(CCCn1c(=O)c2sccc2n(CC(=O)OCc2ccccc2)c1=O)NCc1ccco1	i	i	i	i	i	i
Cc1cc(O)ccc1C1(c2ccc(O)cc2C)OC(=O)c2ccccc21	i	i	i	i	i	i
CCC(Nc1nc(-c2ccccc2)nc2ccccc12)C(=O)O (stereo not drawn)	i	i	i	i	i	i
CCCCNC(=O)CCn1c(=O)c2cccn2c2ccc(F)cc21	i	nt	i	nt	nt	i
CCC(OC(=O)CN1C(=O)C(=O)c2ccccc21)C(=O)Nc1ccc(S(N)(=O)=O)cc1 (stereo not drawn)	i	i	i	i	50	i
O=C(Nc1cc(Cl)cc(Cl)c1)c1cccc(OC(F)F)c1	i	i	27	i	i	i
COc1ccc(S(=O)(=O)Nc2ccccc2C(=O)Nc2nc(-c3ccc(F)cc3)cs2)cc1OC	i	i	33	i	67	i
O=C(Nc1nnc(-c2ccco2)o1)c1ccc([N+](=O)[O-])s1	i	i	i	i	66	i
CCCNC(=S)N1CCN(c2nc(-c3cccc(OC)c3)cs2)CC1	i	i	i	i	i	i
Cc1cccc(-n2[nH]c(C)c(C=Nc3ccc4[nH]c(=O)[nH]c4c3)c2=O)c1	i	i	28	i	i	i
COc1ccc(OC)c(COC(=O)c2cc([N+](=O)[O-])ccc2N2CCOCC2)c1	i	i	i	i	32.2	i
CCNc1ccc(C(=O)Nc2ccc3nc(C)sc3c2)cc1[N+](=O)[O-]	i	i	i	i	60	i
CCN(CC)S(=O)(=O)c1cccc(NC(=O)COC(=O)c2ccc(Br)o2)c1	i	i	i	i	i	25
CCCN1C(=O)/C(=C/c2ccc(N3CCCC3)c(C)c2)NC1=S	i	87	60	93	i	54
O=C(CCC(=O)c1cccs1)Nc1ccc(F)c(F)c1F	i	i	i	i	i	i
O=C(Nc1ccccc1)c1cccc(C(=O)Nc2ccccc2)n1	i	i	i	i	i	i
COc1ccccc1C(=O)NC(=S)/C=C1/N(C)c2ccccc2C1(C)C	i	49	i	48	i	i
Cc1ccc2oc(C(=O)N3CCC(O)(c4cccc(C(F)(F)F)c4)CC3)c(C)c2c1	i	i	i	i	i	i
CC(=O)c1cccc(N(CC(=O)NC2CCCCC2)C(=O)CNC(=O)c2cccs2)c1	i	i	i	i	i	i
CCCn1c(C(C)NC(=O)c2ccccc2)n[nH]c1=S (stereo not drawn)	i	i	i	i	i	17
SMILES	M1 PAM parental	CHO parental Ca	CHO-K1 Ca antag	OX1R antag-1	OX1R antag-2	M1 ag parental
CC1CCCCC1NC(=O)Cn1cccc1C(=O)c1ccccc1 (stereo not drawn)	i	i	i	i	i	i
N#CC1(NC(=O)COC(=O)c2cc([N+](=O)[O-])ccc2N2CCOCC2)CCCCC1	i	i	i	i	52.4	i
Cc1ccc(NC(=O)CCC(=O)c2ccc(F)cc2)cc1Cl	i	i	i	i	i	i
COc1ccccc1-c1csc(C(C)(O)c2ccccc2)n1 (stereo not drawn)	i	nt	i	nt	nt	i
Cc1nn(C(C)(C)C)c(OC(=O)c2ccc(Br)o2)c1Sc1ccccc1	i	i	i	i	38	i
O=c1nc(-c2ccccc2)c(-c2ccccc2)n[nH]1	i	nt	i	nt	nt	i
CCCCN(C(=O)CCC(=O)Nc1cc(C)on1)C(C(=O)NC1CCCC1)c1ccc(OCC)cc1 (stereo not drawn)	i	i	i	i	i	i
COCCCNC(=O)CN1C(=O)/C(=C/c2ccccc2)Sc2ccccc21	i	i	i	i	68	i
CCc1ccc(OCC(=O)NNC(=O)CNC(=O)c2ccc(Br)o2)cc1	i	i	i	i	i	i
COC(=O)C(Nc1ccccc1Cl)(c1cc(C)c(O)c(C)c1)C(F)(F)F (stereo not drawn)	i	i	i	i	i	i
COc1cccc(CN(CC(=O)NCc2ccccc2)S(=O)(=O)CCl)c1	i	i	i	i	i	i
Cc1c(C(=O)NCc2cccs2)sc(=O)n1Cc1ccc(S(=O)(=O)N(C)C)cc1	i	nt	i	nt	nt	i
CC(C)c1ccc(COC(=O)CN2C(=O)NC3(CCCCC3C)C2=O)cc1 (stereo not drawn)	i	nt	i	nt	nt	i
O=C(NCC1CCCO1)Nc1cc(Cl)cc(Cl)c1 (stereo not drawn)	i	i	25	i	i	i
C=CCN(c1ccccc1)S(=O)(=O)c1ccc(Cl)c(C(=O)OCC(=O)c2[nH]c(C)c(C(C)=O)c2C)c1	i	i	29.0	i	i	i
O=C(CSc1nc2ccccc2c(=O)n1-c1ccccc1)N1CCc2ccccc2C1	i	i	i	i	54.7	i
COc1cccc(CNC(=O)CSc2ccc(-c3cccs3)nn2)c1	i	i	i	i	58	i
CC(C)(C)C(=O)OCCNc1nc(-c2ccccc2)nc2ccccc12	i	i	i	i	71.8	i
O=c1oc2ccccc2c(O)c1Sc1ccc(Cl)cc1	i	i	i	i	i	i
Oc1[nH]c(=S)sc1/C=C1\C(c2ccccc2)=Nc2ccccc21	i	i	i	i	75.7	i
O=c1c(Cc2ccccc2)c(O)ccn1Cc1ccco1	i	i	i	i	i	i
Cc1ccc2cc(S(=O)(=O)NCCCN3CCOCC3)ccc2c1	i	i	i	i	i	19
CCN(CC)C(=O)[C@H]1CC(CC(=O)NCCCn2ccnc2)C(=O)N2CCc3c([nH]c4ccccc34)[C@]12C (stereo partly drawn)	i	i	i	i	i	i
COc1cc2c(cc1OC)CN(C(=S)Nc1cccc(Cl)c1C)CC2	i	i	i	i	i	i
C/C(=N\Nc1ccc([N+](=O)[O-])cc1)c1cc2ccccc2o1	i	40.8	i	55.4	55.4	i
